We go through three compounds from ChEMBL document CHEMBL1121375, “Synthesis and structure-function studies of melanocyte stimulating hormone analogues modified in the 2 and 4(7) positions: comparison of activities on frog skin melanophores and melanoma adenylate cyclase” (1980).

One assay is filed under the species Mus musculus. Briefly: Relative potency using melanoma adenylate cyclase bioassay system from S-91 melanoma tumors grown in DBA/2J mice. The assay is classed as functional. Put shortly: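 Particulate membrane fraction from S-91 melanoma tumors; 100 μg membrane protein starts the reaction. Medium: 1 mM [α-³²P]ATP, 5 mM MgCl₂, 1 mM cAMP, 0.5 mM IBMX, 1 mM DTT, 20 mM creatine phosphate, 100 U/mL creatine phosphokinase, 10 μM GTP, 30 mM Tris-HCl pH 7.5. 10 min at 30 °C; [³²P]cAMP isolated and counted. Potency from half-maximal response relative to α-MSH.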

In assay [1] the test system is Melanocortin receptor (Rana berlandieri). Briefly: Relative potency using frog skin bioassay system.

Square brackets hold non-standard residues; d marks the D form. Peptide text beside a SMILES is read from it. Nle = CCCC[C@H](N)C(=O)O

As for `CCCC[C@H](NC(=O)[C@H](CO)NC(=O)[C@H](Cc1ccccc1)NC(=O)[C@H](CO)NC(C)=O)C(=O)N[C@@H](CCC(=O)O)C(=O)N[C@@H](Cc1c[nH]cn1)C(=O)N[C@@H](Cc1ccccc1)C(=O)N[C@@H](CCCN=C(N)N)C(=O)N[C@@H](Cc1c[nH]c2ccccc12)C(=O)NCC(=O)N[C@@H](CCCCN)C(=O)N1CCC[C@H]1C(=O)N[C@H](C(N)=O)C(C)C`, the Potency in the assay listed under Mus musculus came to 0.9; in assay [1], 0.82.

Take H-DEGPYKMEHFRWGSPPKD-OH: the Potency in the assay filed under Mus musculus turned out to be 2.2; in assay [1] it was 0.55.

As to `CCCC[C@H](NC(=O)[C@H](CCCCN)NC(=O)[C@H](Cc1ccc(O)cc1)NC(=O)[C@@H]1CCCN1C(=O)CNC(=O)[C@H](CCC(=O)O)NC(=O)[C@@H](N)CC(=O)O)C(=O)N[C@@H](CCC(=O)O)C(=O)N[C@@H](Cc1c[nH]cn1)C(=O)N[C@@H](Cc1ccccc1)C(=O)N[C@@H](CCCN=C(N)N)C(=O)N[C@@H](Cc1c[nH]c2ccccc12)C(=O)NCC(=O)N[C@@H](CO)C(=O)N1CCC[C@H]1C(=O)N1CCC[C@H]1C(=O)N[C@@H](CCCCN)C(=O)N[C@@H](CC(=O)O)C(=O)O` (H-DEGPYK[Nle]EHFRWGSPPKD-OH), the Potency in the assay filed under Mus musculus stood at 4.2; in assay [1], 5.2.
